Assay results published in PMC9530962 (Redox Biology, 2022).
Where two headings read alike, the source gives them in different places.

Key:
[1] = test system: Nrf2-HO-1 antioxidant pathway; assay type: cell-based; details: NRK52E
[2] = test system: TNF-α/NF-κB signaling pathway; assay type: cell-based; details: NRK52E
NRK52E cells [3] = assay type: cell-based
[4] = test system: C57BL/6 mice with renal injury induced by aristolochic acid exposure; assay type: in vivo
[5] = assay type: in vivo, SD rats
Summary of the method: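 Male SD rats (8 weeks, 200 ± 20 g) were acclimated for 1 week. Each rat got one intragastric dose of AAI, alone or with lycopene; controls were n = 6. Three rats were killed at each time point: 0.25, 0.5, 1, 2, 4, 8, 12, 24 and 48 h. Kidney (0.3–1 g) was homogenized in normal saline at 1:3 (w:v), and AAI was measured by HPLC.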

NRK52E cytotoxicity = assay type: cell-based; details: rat, NRK52E renal tubular epithelial cells
Summary of the method: (§1)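 NRK52E rat tubular epithelial cells were seeded at 8000 cells/well. Treatment was 24 h with AAI (0–80 μM) or LYC (0–40 μM), or AAI 40 μM with LYC 5 or 10 μM; drug went in by medium change at 40–50% density. CCK-8 (10% in serum-free DMEM) was added for 2 h at 37 °C and A450 read. Viability % = (OD sample − OD blank)/(OD control − OD blank) × 100. Morphology and confluence were viewed by light microscopy.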

NRK52E cells [6] = test: NRK52E cytotoxicity; assay type: cell-based; details: NRK52E
Summary of the method: as §1

[7] = test system: C57BL/6 mice with renal injury induced by aristolochic acid exposure; test: Renal function, kidney injury markers and oxidative stress markers in AAN mice; assay type: in vivo; details: for Cr and BUN levels in the serum: mice
Summary of the method: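 C57BL/6 AAN model: AAI 10 mg/kg/day intragastric for 28 days, with LYC 5 or 20 mg/kg/day given separately. Blood was taken 24 h after the last dose and centrifuged at room temperature for serum. Serum creatinine and BUN were measured with commercial kits, and serum KIM-1 and NGAL by ELISA. MDA, SOD, T-AOC and GSH-PX were measured with commercial kits.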

[8] = test system: C57BL/6 mice with renal injury induced by aristolochic acid exposure; test: AAN mouse model: body weight, kidney coefficient, HE/PAS histopathology; assay type: in vivo
Summary of the method: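 Male SPF C57BL/6 mice (6 weeks, 18–20 g) were acclimated for 1 week, then split into 5 groups (n = 6). Dosing was intragastric for 28 days, with vehicle 0.5% CMC. AAI 10 mg/kg/day was given at 13:00, and LYC 5 or 20 mg/kg/day at 08:00. Mice were killed 24 h after the last dose. Kidney coefficient = kidney/body weight. Kidney sections were stained with HE, PAS and Masson and scored for histopathology and tubular injury.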

Aristolochic lactam = assay type: in vivo; details: rats, after oral gavage of AAI
[9] = test system: Nrf2 antioxidant system, NF-κB signaling pathway and apoptosis-related genes in kidney; test: Nrf2 system, NF-κB pathway and apoptosis gene expression in kidneys of AAN mice; assay type: in vivo, C57BL/6 mice
[10] = HPLC determination of lycopene content in rat kidney after oral gavage; assay type: in vivo, SD rats; details: rats
Summary of the method: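 Rats (male SD) got one intragastric dose of AAI plus lycopene, and three were killed per time point (0.25–48 h). For each sample, 0.5 g kidney was homogenized with 1 ml saline. Protein in 100 μL homogenate was precipitated with 100 μL absolute ethanol, then 200 μL n-hexane (0.01% BHT) was added. HPLC used a C18 column (150 × 4.6 mm, 5 μm) with methanol:acetonitrile:dichloromethane 50:33:17, detection at 472 nm, 25 °C.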

[11] = oral gavage of lycopene; ref Previous studies; cited from earlier work
[12] = mice, AAN group (AAI 10 mg/kg/day, 28 days)

CC(=O)O[C@@H]1CC[C@@]2(C)[C@@H](CC[C@]3(C)[C@@H]2C(=O)C=C2[C@@H]4[C@@H](C)[C@H](C)CC[C@]4(C)CC[C@]23C)[C@@]1(C)C(=O)O [AKBA, Acetyl-11-keto-β-boswellic acid]
content of ROS in the cells ([1]; AKBA 40 μM, AAI 40 μM): decreased
expression of Nrf2, keap-1, HO-1, NQO1 ([1]; AKBA 40 μM, AAI 40 μM): increased
expression of Bcl-2 ([2]; AKBA 40 μM, AAI 40 μM): increased
expression of NF-κB, TNF-α, Bax, Cleaved-Caspase3 ([2]; AKBA 40 μM, AAI 40 μM): decreased

Cc1ccccc1C(=O)N1CCc2cc(-c3nc(NC(=O)Cc4ccc5c(c4)OCO5)sc3C)ccc21 [ML385]
effect of LYC on apoptosis (DAPI staining) after the addition of ML385 (NRK52E cells [3]; AAI, LYC, ML385): the effect of LYC was inhibited
effect of LYC on NF-κB, TNF-α, Bax, Cleaved-Caspase-3 and BCL-2 expression when ML385 was added ([2]; ML385 5 μM, AAI 40 μM, LYC): significantly reduced or even ineffective

COc1cccc2c1cc([N+](=O)[O-])c1c(C(=O)O)cc3c(c12)OCO3 [AAI, Aristolochic acid A]
renal interstitium fibrosis (MASSON staining) ([4]; mice, AAN group vs control): severely fibrotic
expression of IL-12 in the kidneys ([4]; model mice vs control): decreased
expression of TNF-α, IL-6, IL-10 in the kidneys ([4]; model mice vs control): increased
AA-I contents in kidney ([5]; rats, Group AAI + LYC, 15min after intragastric administration): 0
AA-I contents in kidney ([5]; rats, Group AAI + LYC, 30min): 7.955 ± 0.8107
AA-I contents in kidney ([5]; rats, Group AAI + LYC, 1h): 0
AA-I contents in kidney ([5]; rats, Group AAI + LYC, 2h): 1.516 ± 0.1493
AA-I contents in kidney ([5]; rats, Group AAI + LYC, 4h): 0
AA-I contents in kidney ([5]; rats, Group AAI + LYC, 8h): 0
AA-I contents in kidney ([5]; rats, Group AAI + LYC, 12h): 0
AA-I contents in kidney ([5]; rats, Group AAI + LYC, 24h): 0
AA-I contents in kidney ([5]; rats, Group AAI + LYC, 48h): 0
AA-I contents in kidney ([5]; rats, Group AAI, 15min after intragastric administration): 0
AA-I contents in kidney ([5]; rats, Group AAI, 30min): 8.546 ± 1.478
AA-I contents in kidney ([5]; rats, Group AAI, 1h): 0
AA-I contents in kidney ([5]; rats, Group AAI, 2h): 1.616 ± 0.04743
AA-I contents in kidney ([5]; rats, Group AAI, 4h): 0
AA-I contents in kidney ([5]; rats, Group AAI, 8h): 0
AA-I contents in kidney ([5]; rats, Group AAI, 12h): 0
AA-I contents in kidney ([5]; rats, Group AAI, 24h): 0
AA-I contents in kidney ([5]; rats, Group AAI, 48h): 0
time after feeding at which AAI has been metabolized completely in the kidney ([5]; rats, oral gavage of AAI): 2 h
number of apoptotic cells (early and late) (NRK52E cells [3]; AAI group vs control, flow cytometry): significantly increased
viability at 24 h, 40 μM (NRK52E cytotoxicity): 60%
degree of cell fusion (NRK52E cells [6]; AAI group, light microscopy): about 50%
expression of Nrf2, Keap-1, HO-1, NQO1, GSH-PX, and SOD ([1]; AAI exposure vs control): decreased
content of ROS ([1]; AAI group vs control): increased
expression of NF-κB-p65, TNF-α, and IL-6 ([2]; AAI group vs control): increased
NF-κB-P65 nuclear expression ([2]; AAI group, immunofluorescence): significantly increased
Cr and BUN levels in the serum ([7]; AAN group vs control): significantly higher
contents of CR and BUN in the serum (preliminary experiment) ([8]; mice, AAI 10 mg/kg/day, vs normal control): significantly increased
body weight [8, 12]: significantly reduced
scores of renal histopathology and tubular injury [8, 12]: significantly increased
renal index ([8]; mice, AAN group (AAI 10 mg/kg/day, 28 days) vs control): significantly lower

COc1cccc2c1cc1c3c(cc4c(c32)OCO4)C(=O)N1 [ALI, Aristolochic lactam]
accumulation of ALI in the kidney after 2 h (Aristolochic lactam): no accumulation

CC(C)=CCC/C(C)=C/C=C/C(C)=C/C=C/C(C)=C/C=C/C=C(C)/C=C/C=C(C)/C=C/C=C(\C)CCC=C(C)C [Lycopene]
degree of renal fibrosis (MASSON staining) ([4]; AAN mice after LYC intervention): alleviated
expression of TNF-α, IL-6, IL-10 and IL-12 in the kidneys ([4]; AAN mice, LYC 5 and 20 mg/kg/d, Western-blot, RT-PCR, ELISA): reversed the expression of these genes in a dose-dependent manner
content of AAI in the kidney of rats fed with lycopene compared with AAI alone ([5]; AAI + lycopene vs AAI alone): no significant difference
expression of Bax, Cleaved-Caspase3, Cleaved-Caspase9, Bcl-2, Caspase-3, and Caspase-9 (NRK52E cells [3]; AAI plus LYC intervention, Western-blot and RT-PCR): reversed the expression of these proteins
number of apoptotic cells (NRK52E cells [3]; AAI plus LYC intervention, flow cytometry): significantly decreased
cellular mitochondrial damage (NRK52E cells [3]; AAI plus LYC intervention, transmission electron microscopy): significantly reduced
cell viability (NRK52E cells [6]; LYC 5 μM, 10 μM together with AAI, 24 h, dose-dependent): increased
Nrf2 intranuclear expression ([1]; AAI plus LYC intervention, dose-dependent): significant increase
content of ROS ([1]; AAI plus LYC intervention, dose-dependent, DCFH-DA): significant decrease
expression of NF-κB-p65, TNF-α, IL-6, IL-10, IL-1β, IκB and IL-12 in the kidney ([9]; LYC intervention): reversed the expression of these genes in a dose-dependent manner
Nrf2, Keap-1, HO-1, NQO1, GSH-PX and SOD expression in the kidneys ([9]; lycopene treatment): reversed the expression of these proteins
time of highest lycopene content in the kidney [10]: 6 h
lycopene content in the kidney after 24 h ([10]; 24 h): ~0
time at which lycopene is most abundant in the kidney [11]: 6 to 8 h
NF-κB-P65 nuclear expression ([2]; AAI plus LYC intervention, immunofluorescence): significantly decreased
expression of NF-κB-p65, TNF-α, IL-6, IkB and IL-12 ([2]; AAI plus LYC treatment): reversed the expression of these proteins
expression of IL-1β in the cells ([2]; LYC treatment vs AAI group, immunofluorescence): significantly decreased
expression of AAI-induced lipid peroxidation product (MDA) ([7]; AAN mice): significantly decreased
expression of antioxidant enzyme systems (T-AOC, SOD, and GSH-PX) ([7]; AAN mice): increased
expression levels of KIM-1 and NGAL induced by AAI ([7]; AAN mice, serum, ELISA): significantly reduced
Cr and BUN levels in the serum ([7]; LYC group): significantly lower
damaged renal tissue (HE and PAS staining) ([8]; AAN mice after lycopene intervention): significant improvement
body weight ([8]; AAN mice, AL20 group (LYC 20 mg/kg/d + AAI 10 mg/kg/day, 28 days)): increased
renal tubular structure (HE and PAS staining) ([8]; mice, LYC group (LYC 20 mg/kg/d alone)): intact without signs of lesions
